Published values gathered from unrelated publications.
Compare with care: the assays were run in different laboratories.
Target: Death-associated protein kinase 1 (DAPK1, Homo sapiens, UniProt P53355)

`Cc1ccc(NC(=O)c2ccc(C)c(C(F)(F)F)c2)cc1C#Cc1nn(C2CCC(O)CC2)c2ncnc(N)c12` (centres unmarked) gave a remaining signal of 97% (cell-free assay; 10 µM).
The activity vs control of `Cc1cc(NC(=O)c2cccc3cc(-c4cccc5[nH]nc(N)c45)ccc23)ccc1F` is reported as 88% (enzyme activity; inhibitor; 0.1 µM).
`FC(F)(F)Oc1cccc(-c2cnc3ccc(-c4ccncc4)nn23)c1` gave an activity vs control of 101% (enzyme activity; inhibitor; radiometric; 1 µM).
With `CCCS(=O)(=O)Nc1ccc(F)c(C(=O)c2c[nH]c3ncc(-c4ccc(Cl)cc4)cc23)c1F` the inhibition was less than 10% (enzyme activity; inhibitor; 1 µM).
The inhibition of `CN(C)C1CCN(CC#Cc2nn(C3CCCC3)c3nc(NCc4ccccc4)ncc23)C1` (centres unmarked) is reported as -2% (enzyme activity; inhibitor; FRET; 1 µM).
`CNC(=O)c1cc(Oc2ccc(NC(=O)Nc3ccc(Cl)c(C(F)(F)F)c3)cc2)ccn1` gave an inhibition of 16% (enzyme activity; inhibitor; 0.3 µM).
The remaining signal of `C[S+]([O-])c1ccc(-c2nc(-c3ccncc3)c(-c3ccc(F)cc3)[nH]2)cc1` (centres unmarked) is reported as 90.3% (cell-free assay; 0.5 µM).
The remaining activity of `Oc1cccc(-c2nc(N3CCOCC3)c3oc4ncccc4c3n2)c1` is reported as 30% (enzyme activity; inhibitor; 10 µM).
The remaining signal of `Cc1ccc(NC(=O)c2ccc(CN3CCN(C)CC3)cc2)cc1Nc1nc(-c2cccnc2)cs1` is reported as 97.5% (cell-free assay; 0.5 µM).
For `COc1cc(Nc2cnc(C#N)c(O[C@H](C)CN(C)C)n2)ncc1-c1cnn(C)c1`, the remaining activity was 98% (enzyme activity; inhibitor; radiometric; 10 µM).
`COc1cc(-c2cn(C3CCc4ccccc4N(CC(F)(F)F)C3=O)nn2)ccc1-n1ccc(C)n1` (centres unmarked) gave a remaining binding of 79% (cell-free assay; competition with immobilised ligand; 1 µM).
`CC(C)(C)c1nc(-c2cccc(NS(=O)(=O)c3c(F)cccc3F)c2F)c(-c2ccnc(N)n2)s1` has a remaining activity of 75% (enzyme activity; inhibitor; radiometric; 1 µM).
`Cc1nc(N2CC[C@@H](O)C2)ncc1-c1cc(C(F)(F)F)cc2[nH]ncc12` has a remaining binding of 89% (binding; competition with immobilised ligand; 1 µM).
For `CCN(CC)c1ccc(C2=NNC(=O)CC2C)cc1[N+](=O)[O-]` (centres unmarked), the remaining activity was 105% (enzyme activity; inhibitor; 10 µM).
The remaining binding of `O=C(Nc1cnc(Oc2ccc(F)cc2)nc1)N1CCc2ncccc2[C@@H]1c1ccc(F)cc1` is reported as 78% (cell-free assay; competition with immobilised ligand; 1 µM).
The remaining activity of `Cc1sc(C(=O)NC2COC2)cc1-n1cc(NC(=O)Nc2c(F)cccc2Cl)cn1` is reported as 104% (enzyme activity; inhibitor; 10 µM).
With `CCC(=O)N[C@H]1CC[C@@H](C(=O)N(C)c2ccc(-c3nc4ccccc4o3)cc2)C1` the remaining binding was 96% (cell-free assay; competition with immobilised ligand; 1 µM).
`CCN(CC)CCNC(=O)c1c(C)[nH]c(/C=C2\C(=O)Nc3ccc(F)cc32)c1C` gave a remaining signal of 66.9% (cell-free assay; 0.5 µM).
With `O=C(Nc1cccnn1)N1CC(C/C=C/c2cncc(Oc3ccc(C(F)(F)F)cn3)n2)C1` the remaining binding was 98% (cell-free assay; competition with immobilised ligand; 1 µM).
With `COc1cc(/C=C/C(=O)CC(=O)/C=C/c2ccc(O)c(OC)c2)ccc1O` the activity vs control was 93% (enzyme activity; inhibitor; 1 µM).
`CCCCN(CCCC)C(=O)CN1C[C@@H](c2cc(OC)c3c(c2)OCO3)[C@H](C(=O)O)[C@H]1CC(C)(C)CCC` has a remaining binding of 82.8% (cell-free assay; competition with immobilised ligand; 1 µM).
The inhibition of `Cc1ncc([N+](=O)[O-])n1C(=NO)c1ccccc1C(F)(F)F` is reported as 16.5% (enzyme activity; inhibitor; 10 µM).
`CS(=O)(=O)N1CCCC(NC(=O)[C@H](CCC2CCCCC2)NC(=O)c2ccc(CNc3ncnc4c3nnn4-c3ccccc3)cc2)C1` (some centres unmarked) gave a remaining binding of 92% (cell-free assay; competition with immobilised ligand; 0.1 µM).
`Cc1ccc(Nc2nccc(N(C)c3ccc4c(C)n(C)nc4c3)n2)cc1S(N)(=O)=O` gave an inhibition of 16% (enzyme activity; inhibitor; 0.3 µM).
`C[C@@H]1CN(c2cc(-c3nn(C)c4ccc(OC5(C)CC5)cc34)ncn2)C[C@H](C)O1` gave a remaining binding of 100% (cell-free assay; competition with immobilised ligand; 1 µM).
`O=C1Nc2ccc(Cl)cc2C1=Cc1cc(Cl)c(O)c(Cl)c1` gave a remaining signal of 90% (cell-free assay; 0.5 µM).
